Bioassay records deposited in PubChem by several laboratories.
APJ ag = APJ receptor agonism | P35414 | CHO-K1 APJ PathHunter beta-arrestin, luminescence; 0% DMSO wells, 100% apelin | activation, % at 20 µM | 0.11% of 330,000 active | AID 2520;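 active = activation more than six SD over the plate average, tested at 20 µM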;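 also: 0% = DMSO alone and 100% = apelin-13 at 10 nM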
Target sequence (P35414 whole entry, looked up): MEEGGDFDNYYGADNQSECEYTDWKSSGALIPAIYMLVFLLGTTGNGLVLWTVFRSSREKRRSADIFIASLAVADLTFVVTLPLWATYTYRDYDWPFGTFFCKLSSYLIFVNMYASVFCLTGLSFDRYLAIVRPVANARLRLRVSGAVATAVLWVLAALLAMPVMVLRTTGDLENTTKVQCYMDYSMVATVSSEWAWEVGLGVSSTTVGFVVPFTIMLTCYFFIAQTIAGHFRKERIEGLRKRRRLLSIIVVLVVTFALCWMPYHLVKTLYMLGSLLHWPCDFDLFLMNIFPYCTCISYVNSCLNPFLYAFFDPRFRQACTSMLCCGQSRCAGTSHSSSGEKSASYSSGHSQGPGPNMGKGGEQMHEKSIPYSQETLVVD
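Assay system – PathHunter CHO-K1 APJ (AGTRL-1) beta-arrestin reporter cells · Compound – one dose, 20 µM compound, 1% DMSO · Timing – compound 90 min 25 °C, reagent 1 h · Measured by – luminescence from split beta-galactosidase complementation, Galacton Star/Emerald II substrate · Measure – beta-arrestin recruitment to APJ as agonist activity, luminescent signal · Benchmarks – DMSO vs Apelin-13 10 nM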
CCR6 antagonist = blocks CCL20-driven beta-arrestin recruitment at human CCR6 | inhibition, % at 20 µM | P51684 | 0.49% of 340,000 active | AID 493098 | CHO-K1 CCR6 PathHunter beta-arrestin, luminescence, CCL20-stimulated;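 active = compounds whose inhibition of the agonist-driven luminescence signal at 20 µM reaches about 50%, limit read from the data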;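 also: cells stimulated with CCL20 at 14 nM final; plate controls were DMSO with CCL20 for no effect and DMSO without agonist for full effect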
APJ antagonist = APJ receptor antagonism. inhibition, % at 20 µM. 0.32% of 330,000 active. P35414. CHO-K1 APJ beta-arrestin complementation, luminescence;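 active = inhibition above about 40% at 20 µM, limit read from the data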;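 also: cells challenged with 10 nM apelin-13 agonist together with compound; plate controls were apelin-13 plus DMSO wells for no effect and DMSO wells lacking apelin-13 for full effect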
Beta2AR agonist = activates human beta-2 adrenergic receptor causing internalization; 0.43% of 340,000 active; P07550; Am2.2-beta2AR cells, FAP receptor internalization, flow cytometry; response, % (test concentration not listed);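 active = response above a set limit, near 3 SD of response in nonfluorescent compounds, cut at about 42% in these data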
CXCR6 block = CXCR6 (human) receptor inhibition | CHO-K1 PathHunter CXCR6 beta-arrestin, luminescence | inhibition, % at 20 µM | 0.36% of 360,000 active; in the data active = inhibition above about 34%, passing the limit was not always enough;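 also: antagonist mode with CXCL16 agonist at 10 nM final; 0% = 10 nM CXCL16 with DMSO and 100% = unstimulated wells without agonist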
EBI2 antag = antagonists of human EBI2 receptor; inhibition, % at 5 µM; P32249; 0.81% of 360,000 active; EBI2 beta-arrestin recruitment, luminescence, 7a,25-OHC stimulated; in the data active = inhibition above about 38%;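 also: enzyme fragment complementation signal reports receptor beta-arrestin coupling in cells; 0% = agonist plus DMSO wells and 100% = wells without agonist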
Active calls of the source: *; . = no result shown. Hits are enriched below; roughly 1.8% of the tested compounds scored in any of these assays.

SMILES | APJ ag | CCR6 antagonist | APJ antagonist | Beta2AR agonist | CXCR6 block | EBI2 antag
COc1cccc(CNc2ccc(C)c(Cl)c2)c1 | -1 | 14 | 20 | -5 | -1 | -11
O=C(CCn1cnc2ccccc2c1=O)Nc1nc(-c2ccc(Br)cc2)cs1 | 23* | 0 | 6 | -1 | 0 | -49
CN1CCN(CC(=O)c2ccccc2F)CC1 | -5 | 4 | 14 | -5 | -6 | -5
COCCOC(=O)/C(=C/c1ccc(OC(=O)c2ccccc2)cc1)C(C)=O | 0 | 24 | 7 | 43* | 4 | -7
Cc1cc2nc(-c3ccc(F)cc3)c(CC(C)(C)C)n2c(C)c1Br | . | . | . | . | -8 | -10
COc1ccccc1N(C(C)=O)C1=C(Cl)C(=O)c2ccccc2C1=O | . | . | . | . | 96* | 3
N#Cc1ccc(OCC(=O)OCC(=O)c2ccc[nH]2)cc1 | -5 | 3 | 0 | 49* | -6 | -8
Cc1ccc(C)c(S(=O)(=O)N2CCN(C(=O)CCC(=O)NCc3ccc(Cl)cc3Cl)CC2)c1 | . | 11 | . | -1 | -2 | 24
CCCCn1c(N)c(N(CCOC)C(=O)c2ccc(C)c(S(=O)(=O)N3CCCCC3)c2)c(=O)[nH]c1=O | 1 | 9 | 11 | 7 | 6 | -8
Cc1ccnc(NC(=O)c2cccc(NC(=O)CC3SC(N4CCCCC4)=NC3=O)c2)c1 (configuration not stated) | 2 | 6 | -42 | 0 | -2 | -3
Cc1cc(N/N=C/c2ccc(O)cc2O)nc(-n2nc(C)cc2C)n1 | . | 93* | . | 13 | 92* | 84*
COC1=C(c2ccccc2)C(=O)c2ccccc2C1=O | 12* | 6 | -14 | 12 | 0 | -1
Cc1cccc(/C(N)=N/OC(=O)Cc2cccc3ccccc23)c1 | 0 | -10 | -14 | -10 | -14 | 3
COc1cc(/C=C2\SC(=O)N(Cc3ccc(F)cc3)C2=O)cc([N+](=O)[O-])c1O | -9 | 50* | 27 | 5 | 30 | 19
COc1ccc(-c2nn(-c3ccccc3)cc2/C=C/C(=O)OCC(=O)Nc2ccc(C#N)cc2)cc1 | -4 | 23 | 3 | 55* | 2 | 25
COc1ccc(CCN2C(=O)C=CC2=O)cc1OC | . | 109* | . | 2 | 93* | 8
CCOc1ccc(CN2CCN(Cc3c(C)nn(CC)c3C)CC2CCO)cc1 (configuration not stated) | -2 | 1 | 10 | -9 | -19 | -4
Cc1cc(Br)ccc1-n1[nH]c(C)c(C=Nc2cccc3nsnc23)c1=O | -4 | 52* | -22 | -2 | 33 | 15
O=C1c2ccccc2C(O)(c2ccccc2)N1C1CC1 (configuration not stated) | -4 | 2 | 0 | 5 | 1 | -4
COc1cc(/C=C2\SC(N3CCC(C)CC3)=NC2=O)ccc1O | -4 | 12 | 15 | 11 | 0 | 40*
CCc1ccc(-c2nc(CS(=O)CC(=O)NC3CCCCCC3)c(C)o2)cc1 (configuration not stated) | -4 | 12 | -7 | -1 | -14 | 0
O=C1CCCC(=O)N1c1ccc(O)cc1 | 0 | 9 | 2 | 11 | 1 | 4
O=C(N/N=C/c1cc([N+](=O)[O-])ccc1O)C1CC1 | -4 | 42 | 10 | 1 | 21 | 62*
COC(=O)C=CSC(=S)C1CCCC1=N (configuration not stated) | . | . | . | . | -1 | 7
CCCN(CCC)CCCNC(=O)c1cn(-c2ccc(OC)cc2)c(=O)c2ccccc12 | -1 | 22 | 7 | -2 | 4 | 5
COc1ccc(OC)c(NC(=O)COC(=O)CC2CCCCC2)c1 | -6 | 16 | 8 | 7 | -2 | -3
Clc1ccc(CSc2nccn2Cc2ccccc2)cc1 | -8 | 26 | -10 | -8 | -10 | 77*
COc1cc(/C=N/N=C2/C(=O)Nc3ccccc32)ccc1O | -3 | 56* | 29 | 1 | 14 | -27
COc1cccc(/C=N/Nc2ccc([N+](=O)[O-])cc2)c1O | -3 | 35 | 15 | 17 | 12 | 15
